Drawing on ChEMBL document CHEMBL4513216, “Probing the Open Global Health Chemical Diversity Library for Multistage-Active Starting Points for Next-Generation Antimalarials” (ACS Infect Dis, 2020), this text covers cytotoxicity for 97 compounds.

The data set in a line: Toxicity liver stage against HepG2, at 10uM. Type of data set: cell-based. Also on record: test concentration 10 uM, cell line HepG2-A16-CD81EGFP. As to conditions: human, HepG2-A16-CD81EGFP cells; read-out: INHIBITION
The procedure, abridged:
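Uninfected HepG2-A16-CD81EGFP cells, 3 × 10^3 per well, 1536-well, plated on prespotted compound at 10 μM final, parasite-free screening media added to match infected plates; puromycin 10 μM positive, DMSO 0.5% negative; run in parallel with 48 h PbLuc assay at 37 °C, 5% CO2; viability by CellTiter-Glo luminescence, normalized to controls.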
With `CC(=O)N1C[C@@H](F)[C@@H](OCc2nc3cc(C)c(C)cc3[nH]2)C1`, the cytotoxicity at 10 µM worked out at 1.77%.
With `COCCOc1ncccc1-c1noc([C@@H]2CCCN2C2CCC2)n1` the figure was -7.68%; with `COc1ccc(CN2C[C@H](O)C[C@H]2c2nc(-c3ccccc3)no2)cc1`, 0.223%.
As to `Cc1cc(C(=O)Nc2n[nH]c(C3CC3)n2)c2c(C)noc2n1`, the cytotoxicity at 10 µM was -1.86%.
In the case of `CC(C)n1[nH]c(=O)c2c1NC(=O)CSC2c1ccc(OCC(N)=O)cc1` (configuration not stated) it was 8.46%; in that of `Cn1ccc2c(C(=O)N3CCC(C(N)=O)CC3)cccc21`, 2.92%.
For the compound `Cc1cnc2n(c1=O)CC(C(=O)Nc1cccc3cccnc13)CS2` (configuration not stated), the cytotoxicity at 10 µM is -19.6%.
Take `CC(C)NC(=O)c1ccc2c(c1)nc1n2CCN(c2ccccc2)C1`: the cytotoxicity at 10 µM was -3.99%.
With `c1ccc(O[C@H]2CC[C@H]3[C@H]2OCCN3Cc2nccs2)nc1`, the cytotoxicity at 10 µM is -12.6%.
With `c1nc2c(c(C3CC3)n1)CCN(Cc1ccoc1)CC2`, the cytotoxicity at 10 µM was -22.7%.
`CCn1nnc2c1C(COC)CN(C(=O)Cc1cccs1)C2` (configuration not stated): the cytotoxicity at 10 µM was -15.5%.
In the case of `Cc1noc([C@H]2CC[C@@H]3[C@@H](CCN3S(C)(=O)=O)O2)n1` it was -19.3%.
With `CC(C(=O)N1CCN(c2ccc(F)cc2)CC1)n1cc(Br)cn1` (configuration not stated), the cytotoxicity at 10 µM worked out at 9.35%.
With `Cc1cc2ccncc2n1CC1(O)CCN(C(=O)c2ccncc2)CC1` the figure was 7.53%; with `CN1C[C@@H](C(=O)NCC(F)(F)F)[C@@]2(CCc3ccccc3C(=O)N2)C1`, 6.22%; with `Cc1csc2c(C3CCCN(C(=O)Cn4cncn4)C3)nc(C)n12` (configuration not stated), 5.27%.
Turning to `CCCn1nccc1-c1nccnc1CC1CCN(C(C)=O)C1` (configuration not stated), the cytotoxicity at 10 µM was determined as 1.34%.
In the case of `CSCC[C@@H]1CN2CCC[C@H]2CN1Cc1coc2ccc(Cl)cc2c1=O`, the cytotoxicity at 10 µM worked out at 0.11%.
Regarding `COc1ncc(CN2CCCC(c3[nH]ncc3S(C)(=O)=O)C2)cn1` (configuration not stated), the cytotoxicity at 10 µM was found to be 7.24%.
As for `COCCOCCSc1nnc(Cc2ccccc2F)o1`, the cytotoxicity at 10 µM came out at 14.5%.
On to `CCN(CCO)Cc1ccc(Br)c2cccnc12`, for which the cytotoxicity at 10 µM came to 1.95%.
As to `Cc1nccn1-c1ccc(NS(=O)(=O)c2cccnc2)cn1`, the cytotoxicity at 10 µM is -4.73%.
For `CCn1ccnc1CN1CCCN(C(=O)C2(C#N)CCCCC2)CC1`, the cytotoxicity at 10 µM amounted to 3.75%.
For `O=c1[nH]c(=O)n(CC(O)c2ccccc2Cl)cc1Cl` (configuration not stated), the cytotoxicity at 10 µM stood at 9.71%.
On to `COC(=O)CNC(=O)CCc1cc(Br)cs1`, for which the cytotoxicity at 10 µM came out at 0.624%.
Regarding `CCCC(=O)NC1CCCN(c2nc3ccccc3cc2CO)C1` (configuration not stated), the cytotoxicity at 10 µM was -44.5%.
In the case of `CN(CC(=O)N1CCCC(n2ccnc2)C1)c1cnccn1` (configuration not stated), the cytotoxicity at 10 µM was found to be 1.41%.
In the case of `Cc1nnc(C(C)N2CCN(Cc3noc(C(C)(C)C)n3)CC2)o1` (configuration not stated), the cytotoxicity at 10 µM is -13.3%.
In the case of `CC1CN(C)CCN1C(=O)c1cccn1Cc1cccs1` (configuration not stated) it was -14.1%; in that of `Cc1ccc(S(=O)(=O)N(C)CC(C)O)c(F)c1` (configuration not stated), -11.4%; in that of `Cc1ccc(C(NC(=O)CN2CCc3c(ncn3C)C2)C2CC2)cc1` (configuration not stated), -2.43%.
Consider `CCc1ncnc(N2CCOCC2CCO)c1F` (configuration not stated), for which the cytotoxicity at 10 µM was -2.56%.
Turning to `Cc1ccc(N2CCCN(C(=O)CCCn3ccnc3C)CC2)nn1`, the cytotoxicity at 10 µM was -3.83%.
On to `CCn1cnnc1CNC(=O)N(C)Cc1ccccc1OC`, for which the cytotoxicity at 10 µM is -7.32%.
With `O=C(NCC(=O)N1CCCC1Cc1cccc(F)c1)C1CCCC1` (configuration not stated), the cytotoxicity at 10 µM is -18%.
With `Cn1cc(C(=O)NCCC(=O)N2CCCCC2)c(-c2cccnc2)n1`, the cytotoxicity at 10 µM was -5.93%.
With `O=C(Nc1ccccc1OC1CCOC1)c1ccon1` (configuration not stated) the figure was -0.238%; with `COCCCn1ccc(NC(=O)NCCCNc2ccccc2)n1`, 4.97%.
Consider `Cn1nnc2c1CCN(C(C(=O)N1CCCCC1)c1ccccc1)C2` (configuration not stated), for which the cytotoxicity at 10 µM was -2.56%.
In the case of `CC(O)CN1CCC(CN(C)CCC(=O)NC2CCCC2)CC1` (configuration not stated), the cytotoxicity at 10 µM is -0.663%.
With `COCCn1cc(NCc2cn(C)nc2-c2ccncc2)cn1` the figure was 2.03%; with `Nc1nccnc1C(=O)N1CCN(CCOc2ccccc2)CC1`, 12.8%; with `c1cnn(CCNCCCOc2ccc3c(c2)OCO3)c1`, 7.61%.
Regarding `Clc1ccccc1-c1nnc(CSCCN2CCOCC2)o1`, the cytotoxicity at 10 µM came out at 0.728%.
In the case of `CC(C)NC(=O)CN(C1CC1)C(C)C1CC1` (configuration not stated) it was -1.6%.
Take `Cc1cccc(N2CCN(C(=O)Cc3ccccc3O)C(C)C2)n1` (configuration not stated): the cytotoxicity at 10 µM was 13.5%.
Consider `Cn1cc(CCCNC(=O)NC2CCN(c3ccccc3)C2=O)cn1` (configuration not stated), for which the cytotoxicity at 10 µM came out at 6.75%.
Consider `O=C(Cc1cn2ccsc2n1)N(Cc1ccco1)CC1CCCO1` (configuration not stated), for which the cytotoxicity at 10 µM was found to be 7.07%.
On to `c1ccc2[nH]c(C3CCN(Cc4nnc(C5CC5)o4)CC3)nc2c1`, for which the cytotoxicity at 10 µM worked out at 0.152%.
For the compound `O=C(c1ccc[nH]1)N1CCc2ccc(S(=O)(=O)N3CCOCC3)cc2C1`, the cytotoxicity at 10 µM came to 3.99%.
Regarding `CCn1cc(CN2CCC(CN3CCCCC3)CC2)cc1C#N`, the cytotoxicity at 10 µM is -5.77%.
As to `Cc1nc(C)c(-c2nnc(SCC(=O)O)n2C(C)c2ccccc2)o1` (configuration not stated), the cytotoxicity at 10 µM was found to be 4.64%.
Regarding `c1ccc(N2CCCC(c3nc(-c4cccnn4)no3)C2)nc1` (configuration not stated), the cytotoxicity at 10 µM is -3.42%.
With `CCc1cc(N2C[C@H](C3CC3)[C@@H](N)C2)nc(N2CCOCC2)n1` the figure was -1.47%; with `Cc1nc(CCN)cc(N2CCC(O)(c3ccccc3)C2)n1` (configuration not stated), 2.03%.
As to `CCCc1nncn1-c1cc(OC)ccc1OC`, the cytotoxicity at 10 µM was 7.93%.
In the case of `CN(C)C(C(=O)N1CCN(S(N)(=O)=O)CC1)c1ccccc1F` (configuration not stated), the cytotoxicity at 10 µM amounted to 0.199%.
In the case of `Cc1cc(C)n(CC2(CNC(=O)C(c3ccccc3C)N(C)C)CC2)n1` (configuration not stated), the cytotoxicity at 10 µM worked out at 1.79%.
In the case of `O=C(CN1CCOC1=O)N1CCc2nnc(-c3ccccc3)n2CC1` it was -16.2%; in that of `CN1CC2(CCN(C(=O)c3ccc4nccnc4c3)CC2)CC1=O`, -1.7%.
In the case of `CC(C)[C@H]1CN(Cc2ccncc2)C[C@@H]1NC(=O)C1(C#N)CCOCC1` it was -4.81%; in that of `COc1cc(CN2CCN(CC3CC3)[C@@H]3CS(=O)(=O)C[C@@H]32)cc(OC)c1`, 1.41%.
`COc1nc2ccccc2cc1CN1CCC(CNS(C)(=O)=O)C1` (configuration not stated): the cytotoxicity at 10 µM was -2.7%.
As to `CC(C)n1cnnc1CCNCc1cn(CCC(N)=O)c2ccccc12`, the cytotoxicity at 10 µM is -3.81%.
Turning to `CS(=O)(=O)N(Cc1ccon1)c1ccc2c(c1)OCO2`, the cytotoxicity at 10 µM is 1.06%.
For `CCC(NS(C)(=O)=O)c1ccccc1C` (configuration not stated), the cytotoxicity at 10 µM is -43.2%.
In the case of `CCNc1ncc(C(=O)N2Cc3nc(C)[nH]c(=O)c3C2)cn1` it was -2.19%.
Turning to `C/C(=C\c1ccco1)CN(C)C(C)Cc1ccccn1` (configuration not stated), the cytotoxicity at 10 µM amounted to 1.89%.
Take `Cc1ccccc1CS(=O)(=O)NCCCN1CCCCC1`: the cytotoxicity at 10 µM turned out to be 19.4%.
Consider `CN(C(=O)C1CCCCC1)[C@@H]1CCC[C@@H](N2CCOCC2)[C@@H]1O`, for which the cytotoxicity at 10 µM is -6.33%.
With `CC(C)n1ncc2cc(NC(=O)N3CCC(C(N)=O)C3)cnc21` (configuration not stated), the cytotoxicity at 10 µM is -1.85%.
`O=C(CC1CCCO1)N1CCCN(c2cccnn2)CC1` (configuration not stated): the cytotoxicity at 10 µM was -7.72%.
As for `Cc1cccc(OCCNC(=O)CN2CCCC2c2noc(C)n2)c1` (configuration not stated), the cytotoxicity at 10 µM was -8.6%.
As for `Cc1cc(CN2CCN(C(=O)NC(C)c3cccnc3)CC2)no1` (configuration not stated), the cytotoxicity at 10 µM is -11.8%.
For `CCc1nc(C2CCCN2C(=O)c2cc3c(s2)CCC3)no1` (configuration not stated), the cytotoxicity at 10 µM is -5.86%.
`Cc1nc2n(n1)CC(NCC(=O)Nc1cc(C)on1)CC2` (configuration not stated): the cytotoxicity at 10 µM was -12.8%.
In the case of `O=C(CCc1nc(-c2ccccn2)no1)N1CCCC1c1ccsc1` (configuration not stated) it was -14.6%.
On to `c1ccc(-n2ccc(CN3CCOC(Cn4cncn4)C3)n2)cc1` (configuration not stated), for which the cytotoxicity at 10 µM is 0.561%.
In the case of `CC(NC(=O)NCCCc1n[nH]c(N)c1C#N)c1ccc(Cl)cc1` (configuration not stated), the cytotoxicity at 10 µM was -12.5%.
As to `CCC(O)CN1CCN(C(=O)c2cccn2Cc2cccnc2)CC1` (configuration not stated), the cytotoxicity at 10 µM is -14.1%.
For the compound `Cc1cn2nc(N3CCN(Cc4cc(C)on4)CC3)sc2n1`, the cytotoxicity at 10 µM is -12.1%.
As to `c1cnnc(N2CCCC2CNc2cnc3ccccc3n2)c1` (configuration not stated), the cytotoxicity at 10 µM was determined as 1.53%.
In the case of `O=C(NCCCn1nc2ccccn2c1=O)Nc1ccccc1Cl`, the cytotoxicity at 10 µM was -22.3%.
Regarding `COc1ccc(C(=O)N2CCCCC2c2nccs2)c(OC)c1` (configuration not stated), the cytotoxicity at 10 µM was -10.7%.
With `CC(C)Oc1ncccc1CNC(=O)c1cnccn1` the figure was -10.2%; with `COc1ccc(Cl)cc1C(=O)N1CCCC(n2nc(C)nc2C)C1` (configuration not stated), -4.53%.
Consider `COc1ccc(C2CCCN2C(=O)c2csc(NC(C)=O)n2)cc1` (configuration not stated), for which the cytotoxicity at 10 µM was -5.82%.
With `COc1cccc(CCC(=O)N2CCCC(n3cc(C)cn3)C2)c1` (configuration not stated) the figure was 4.28%.
As for `CCn1cc(CN2CCCN(C(=O)Cc3ccc(C)nc3)CC2)cn1`, the cytotoxicity at 10 µM was -3.87%.
As to `OCC1CCCN1c1cc(N2CCN(c3ccccn3)CC2)ncn1` (configuration not stated), the cytotoxicity at 10 µM was 3.97%.
For `Cn1cc(CN2CCc3c(COCC4CC4)cncc3C2)cn1`, the cytotoxicity at 10 µM was -6.33%.
In the case of `CC(=O)NCC(=O)N1CCOC2(CCCN(c3cccnc3)C2)C1` (configuration not stated), the cytotoxicity at 10 µM was -12.8%.
Regarding `Cn1cc(CN2CCc3onc(COc4cccnc4)c3C2)cn1`, the cytotoxicity at 10 µM is 4.78%.
With `CS(=O)(=O)NC[C@]12COC[C@H]1CN(CC1CCCC1)C2`, the cytotoxicity at 10 µM stood at 1.52%.
Regarding `COCC1CC2(CCN(C(=O)c3cc(C)oc3C)CC2)CN1C(C)C` (configuration not stated), the cytotoxicity at 10 µM was -11.4%.
In the case of `O=C(c1cocn1)N1C[C@@H]2CN(CC3CC3)CCO[C@@H]2C1` it was -2.29%; in that of `O=C(C1CC=CC1)N1CCc2c(COCc3ccncc3)cncc2C1`, -7.79%.
